Data as given in ChEMBL document CHEMBL3244395, “Antimycotic imidazoles. 2. Synthesis and antifungal properties of esters of 1-[2-hydroxy(mercapto)-2-phenylethyl]-1H-imidazoles” (J Med Chem, 1978).

Tests used:
Candida albicans [1] = assay: Antifungal activity against Candida albicans ATCC 14053 assessed as lowest concentration required for total inhibition by broth dilution assay; type: functional; conditions: read-out: MIC100
Procedure, shortened: (§1)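 Broth dilution against dermatophytes, C. albicans ATCC 10231 and 14053, and C. neoformans. The end point is the lowest concentration with total inhibition. "<" marks the lowest level tested, and ">" marks partial growth at that dilution.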

Cryptococcus neoformans = assay: Antifungal activity against Cryptococcus neoformans assessed as lowest concentration required for total inhibition by broth dilution assay; type: functional; conditions: read-out: MIC100; procedure, shortened: as §1
[2] = tested on: Trichophyton mentagrophytes; assay: Antifungal activity against Trichophyton mentagrophytes assessed as lowest concentration required for total inhibition broth dilution assay; type: functional; conditions: read-out: MIC100; procedure, shortened: as §1
Candida albicans [3] = assay: Antifungal activity against Candida albicans ATCC 10231 assessed as lowest concentration required for total inhibition by broth dilution assay; type: functional; conditions: read-out: MIC100; procedure, shortened: as §1
Nannizzia gypsea = assay: Antifungal activity against Microsporum gypseum assessed as lowest concentration required for total inhibition broth dilution assay; type: functional; conditions: read-out: MIC100; procedure, shortened: as §1
[4] = Lipophilic-hydrophilic balance, Rm of the compound assessed as change in compound Rm to miconazole Rm by reverse-phase TLC method; type: physicochemical; conditions: silicone oil-impregnated silica gel, MeCN-H2O-AcOH
Epidermophyton floccosum = assay: Antifungal activity against Epidermophyton floccosum assessed as lowest concentration required for total inhibition broth dilution assay; type: functional; conditions: read-out: MIC100; procedure, shortened: as §1
Staphylococcus aureus = assay: Antibacterial activity against Staphylococcus aureus ATCC 12600 assessed as lowest concentration required for total inhibition by broth microdilution assay; type: functional; conditions: for MIC: read-out: MIC100
Procedure, shortened: (§2)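 Broth microdilution against the listed ATCC […] strains. The value is the lowest concentration giving total inhibition. "<" marks the lowest level tested, and ">" marks partial growth at that dilution.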

Pasteurella multocida = assay: Antibacterial activity against Pasteurella multocida ATCC 19427 assessed as lowest concentration required for total inhibition by broth microdilution assay; type: functional; conditions: for MIC: read-out: MIC100; procedure, shortened: as §2
Cutibacterium acnes = assay: Antibacterial activity against Corynebacterium acnes ATCC 11828 assessed as lowest concentration required for total inhibition by broth microdilution assay; type: functional; conditions: for MIC: read-out: MIC100; procedure, shortened: as §2
Enterococcus faecalis = assay: Antibacterial activity against Streptococcus faecalis ATCC 14506 assessed as lowest concentration required for total inhibition by broth microdilution assay; type: functional; conditions: for MIC: read-out: MIC100; procedure, shortened: as §2
[5] = tested on: Erysipelothrix rhusiopathiae; assay: Antibacterial activity against Erysipelothrix insidiosa ATCC 19414 assessed as lowest concentration required for total inhibition by broth microdilution assay; type: functional; conditions: for MIC: read-out: MIC100; procedure, shortened: as §2

Molecule	MIC (Candida albicans [1])	MIC (Cryptococcus neoformans)	MIC [2]	MIC (Candida albicans [3])	MIC (Nannizzia gypsea)	deltaRm [4]	MIC (Epidermophyton floccosum)	MIC (Staphylococcus aureus)	MIC (Pasteurella multocida)	MIC (Cutibacterium acnes)	MIC (Enterococcus faecalis)	MIC [5]	MIC100 (Staphylococcus aureus)	MIC100 (Pasteurella multocida)	MIC100 (Cutibacterium acnes)	MIC100 (Enterococcus faecalis)	MIC100 [5]
CCCCOC(=O)SC(Cn1ccnc1)c1ccc(Cl)cc1Cl.O=[N+]([O-])O (stereo not drawn)	30 µg/mL	< 0.3 µg/mL	10 µg/mL	30 µg/mL	30 µg/mL	-0.14	< 0.1 µg/mL										
CCCCCCC(=O)OC(Cn1ccnc1)c1ccc(Cl)cc1Cl.O=[N+]([O-])O (stereo not drawn)	100 µg/mL	3 µg/mL	30 µg/mL	100 µg/mL	30 µg/mL	-0.16	< 0.1 µg/mL										
CC(C)OC(=S)SC(Cn1ccnc1)c1ccc(Cl)cc1Cl.O=[N+]([O-])O (stereo not drawn)	30 µg/mL	< 0.3 µg/mL	10 µg/mL	100 µg/mL	10 µg/mL	-0.14	< 0.1 µg/mL										
CCCCCCOC(=O)OC(Cn1ccnc1)c1ccc(Cl)cc1Cl.O=[N+]([O-])O (stereo not drawn)	100 µg/mL	30 µg/mL	30 µg/mL	100 µg/mL	30 µg/mL	-0.17	< 0.3 µg/mL										
CC(=O)SC(Cn1ccnc1)c1ccc(Cl)cc1Cl.O=[N+]([O-])O (stereo not drawn)	300 µg/mL	10 µg/mL	100 µg/mL	300 µg/mL	100 µg/mL		1 µg/mL										
O=C(/C=C/c1ccccc1)SC(Cn1ccnc1)c1ccc(Cl)cc1Cl.O=[N+]([O-])O (stereo not drawn)	10 µg/mL	< 1 µg/mL	10 µg/mL	10 µg/mL	30 µg/mL	-0.08	< 0.1 µg/mL										
CCCSC(=O)OC(Cn1ccnc1)c1ccc(Cl)cc1Cl.O=C(O)C(=O)O (stereo not drawn)	300 µg/mL	3 µg/mL	30 µg/mL	300 µg/mL	30 µg/mL		< 0.1 µg/mL										
CC(C)(C)c1ccc(C(=O)OC(Cn2ccnc2)c2ccc(Cl)cc2Cl)cc1.O=C(O)C(=O)O (stereo not drawn)	10 µg/mL	3 µg/mL	10 µg/mL	10 µg/mL	10 µg/mL	0.16	1 µg/mL										
CCCCCCCCCCCC(=O)OC(Cn1ccnc1)c1ccc(Cl)cc1Cl.O=[N+]([O-])O (stereo not drawn)	> 300 µg/mL	< 1 µg/mL	> 100 µg/mL	> 300 µg/mL	> 100 µg/mL	1.1	1 µg/mL	10 µg/mL	1 µg/mL	> 100 µg/mL	100 µg/mL	10 µg/mL					
O=C(Sc1ccccc1)SC(Cn1ccnc1)c1ccc(Cl)cc1Cl.O=[N+]([O-])O (stereo not drawn)	100 µg/mL	< 1 µg/mL	10 µg/mL	100 µg/mL	3 µg/mL	-0.02	< 0.1 µg/mL	10 µg/mL	3 µg/mL	> 100 µg/mL	30 µg/mL	100 µg/mL					
CCCCCCCCOC(=O)OC(Cn1ccnc1)c1ccc(Cl)cc1Cl.O=[N+]([O-])O (stereo not drawn)	30 µg/mL	3 µg/mL	10 µg/mL	300 µg/mL	10 µg/mL	0.4	< 0.1 µg/mL										
CCCCCCCCOC(=O)SC(Cn1ccnc1)c1ccc(Cl)cc1Cl.O=[N+]([O-])O (stereo not drawn)	> 300 µg/mL	< 1 µg/mL	10 µg/mL	> 300 µg/mL	30 µg/mL	0.82	< 0.1 µg/mL	1 µg/mL	1 µg/mL	100 µg/mL	30 µg/mL	10 µg/mL					
CC(C)(C)SC(=O)SC(Cn1ccnc1)c1ccc(Cl)cc1Cl.O=[N+]([O-])O (stereo not drawn)	30 µg/mL	3 µg/mL	3 µg/mL	30 µg/mL	10 µg/mL	0.05	< 0.1 µg/mL	3 µg/mL	1 µg/mL	100 µg/mL	10 µg/mL	100 µg/mL					
GENTAMICIN													1 µg/mL	< 0.1 µg/mL	1 µg/mL	30 µg/mL	30 µg/mL
CC(C)COC(=S)SC(Cn1ccnc1)c1ccc(Cl)cc1Cl.O=[N+]([O-])O (stereo not drawn)	10 µg/mL	< 0.3 µg/mL	3 µg/mL	30 µg/mL	3 µg/mL	0.17	< 0.1 µg/mL										
O=[N+]([O-])O.S=C(OC1CCCCC1)SC(Cn1ccnc1)c1ccc(Cl)cc1Cl (stereo not drawn)	3 µg/mL	< 1 µg/mL	3 µg/mL	3 µg/mL	3 µg/mL	0.43	< 0.1 µg/mL										
O=C(O)C(=O)O.S=C(OCc1ccccc1)SC(Cn1ccnc1)c1ccc(Cl)cc1Cl (stereo not drawn)	10 µg/mL	< 0.3 µg/mL	1 µg/mL	30 µg/mL	10 µg/mL	-0.21	< 0.1 µg/mL										
O=C(Cc1ccccc1)SC(Cn1ccnc1)c1ccc(Cl)cc1Cl.O=[N+]([O-])O (stereo not drawn)	100 µg/mL	< 1 µg/mL	30 µg/mL	100 µg/mL	30 µg/mL	-0.43	< 0.1 µg/mL										
O=C(Cc1ccc(F)cc1)SC(Cn1ccnc1)c1ccc(Cl)cc1Cl.O=[N+]([O-])O (stereo not drawn)	100 µg/mL	< 1 µg/mL	30 µg/mL	100 µg/mL	30 µg/mL		< 0.1 µg/mL										
Cc1ccc(C(=O)SC(Cn2ccnc2)c2ccc(Cl)cc2Cl)cc1.O=[N+]([O-])O (stereo not drawn)	10 µg/mL	< 1 µg/mL	10 µg/mL	10 µg/mL	30 µg/mL	-0.09	< 0.1 µg/mL										
O=C(Cc1ccc(Cl)cc1)OC(Cn1ccnc1)c1ccc(Cl)cc1Cl.O=[N+]([O-])O (stereo not drawn)	100 µg/mL	3 µg/mL	30 µg/mL	100 µg/mL	100 µg/mL	-0.41	< 0.1 µg/mL										
O=C(OC(Cn1ccnc1)c1ccc(Cl)cc1Cl)c1ccc(Cl)cc1Cl.O=[N+]([O-])O (stereo not drawn)	300 µg/mL	3 µg/mL	30 µg/mL	300 µg/mL	30 µg/mL	-0.24	< 0.1 µg/mL										
CCCCCOC(=S)SC(Cn1ccnc1)c1ccc(Cl)cc1.O=C(O)C(=O)O (stereo not drawn)	30 µg/mL	3 µg/mL	10 µg/mL	30 µg/mL	3 µg/mL	0.22	0.3 µg/mL										
O=C(Cc1ccc(Cl)cc1)SC(Cn1ccnc1)c1ccc(Cl)cc1Cl.O=[N+]([O-])O (stereo not drawn)	100 µg/mL	< 1 µg/mL	30 µg/mL	100 µg/mL	> 30 µg/mL		< 0.1 µg/mL										
O=C(/C=C/c1ccc(Cl)cc1)OC(Cn1ccnc1)c1ccc(Cl)cc1Cl.O=[N+]([O-])O (stereo not drawn)	> 300 µg/mL	< 1 µg/mL	10 µg/mL	> 300 µg/mL	10 µg/mL		< 0.1 µg/mL										
